Assay results as given in ChEMBL document CHEMBL1133191, “Non-amidine-containing 1,2-dibenzamidobenzene inhibitors of human factor Xa with potent anticoagulant and antithrombotic activity” (J Med Chem, 2000).

How the values were obtained:
[1] = target: Plasminogen (Homo sapiens) (UniProt P00747); assay: Measured for apparent association constant (binding affinity) for plasmin
[2] = species: Homo sapiens; assay: Prothrombin time activity, concentration required to double the time of clot formation in the prothrombin time assay; type: functional
Method in brief: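 Prothrombin time clotting assay run as described in a cited reference. The value is the compound concentration (μM) that doubles the time to clot formation. It is the mean of at least three separate experiments, with standard deviation under 20%.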

[3] = target: Coagulation factor X (Homo sapiens) (UniProt P00742); assay: Binding affinity for human Coagulation factor X
Chain of Coagulation factor X (Homo sapiens) (P00742 41-179 limits assumed): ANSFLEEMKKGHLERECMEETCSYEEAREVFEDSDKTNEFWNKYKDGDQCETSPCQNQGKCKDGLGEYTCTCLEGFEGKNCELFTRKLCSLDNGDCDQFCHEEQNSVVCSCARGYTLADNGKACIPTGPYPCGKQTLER
Chain of Coagulation factor X (Homo sapiens) (P00742 235-488 limits assumed): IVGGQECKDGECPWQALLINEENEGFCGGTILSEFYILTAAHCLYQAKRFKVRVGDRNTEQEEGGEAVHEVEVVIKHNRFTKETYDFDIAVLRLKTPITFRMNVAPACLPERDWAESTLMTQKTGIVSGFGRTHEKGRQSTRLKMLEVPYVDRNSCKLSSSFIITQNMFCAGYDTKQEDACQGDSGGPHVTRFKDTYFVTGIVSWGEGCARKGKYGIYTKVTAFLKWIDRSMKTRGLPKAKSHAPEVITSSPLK
Method in brief: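 Apparent association constant with human factor Xa, determined by the method the paper cites. Each value is the mean of at least three separate experiments, with standard deviation under 20%.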

[4] = target: Coagulation factor XI (Homo sapiens) (UniProt P03951); assay: Measured for apparent association constant (binding affinity) for Coagulation factor XI
Chain of Coagulation factor XI (Homo sapiens) (P03951 19-387 limits assumed): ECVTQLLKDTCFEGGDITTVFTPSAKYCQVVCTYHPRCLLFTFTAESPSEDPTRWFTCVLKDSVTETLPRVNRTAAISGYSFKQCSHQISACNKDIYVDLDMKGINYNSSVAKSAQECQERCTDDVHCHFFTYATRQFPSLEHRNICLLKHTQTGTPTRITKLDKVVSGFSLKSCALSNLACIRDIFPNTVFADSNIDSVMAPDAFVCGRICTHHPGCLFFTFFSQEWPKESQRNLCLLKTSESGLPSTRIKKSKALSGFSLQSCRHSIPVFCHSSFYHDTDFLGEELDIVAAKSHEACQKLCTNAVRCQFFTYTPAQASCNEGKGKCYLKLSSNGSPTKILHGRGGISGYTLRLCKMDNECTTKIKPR
Chain of Coagulation factor XI (Homo sapiens) (P03951 388-625 limits assumed): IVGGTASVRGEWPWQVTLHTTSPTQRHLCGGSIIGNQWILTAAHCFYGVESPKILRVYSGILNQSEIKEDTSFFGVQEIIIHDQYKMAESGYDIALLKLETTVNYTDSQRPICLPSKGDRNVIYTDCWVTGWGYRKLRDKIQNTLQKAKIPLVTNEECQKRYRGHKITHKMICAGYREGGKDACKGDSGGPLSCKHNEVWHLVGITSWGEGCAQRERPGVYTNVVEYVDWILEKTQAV

[5] = target: Urokinase-type plasminogen activator (Homo sapiens) (UniProt P00749); assay: Measured for apparent association constant (binding affinity) for Urokinase-type plasminogen activator
[6] = target: Prothrombin (Homo sapiens) (UniProt P00734); assay: Measured for apparent association constant (binding affinity) for Coagulation factor II
[7] = target: T1, Serine protease 1 (Bos taurus) (UniProt P00760); assay: Measured for apparent association constant (binding affinity) for trypsin (bovine)
T1 sequence (whole entry): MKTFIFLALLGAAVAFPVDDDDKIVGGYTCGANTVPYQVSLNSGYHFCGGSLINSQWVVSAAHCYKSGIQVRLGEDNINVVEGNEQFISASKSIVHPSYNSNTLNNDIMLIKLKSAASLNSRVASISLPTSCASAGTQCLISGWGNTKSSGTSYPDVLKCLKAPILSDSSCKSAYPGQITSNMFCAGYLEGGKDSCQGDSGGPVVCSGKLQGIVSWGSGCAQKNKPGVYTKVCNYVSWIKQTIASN

[8] = target: Vitamin K-dependent protein C (Homo sapiens) (UniProt P04070); assay: Measured for apparent association constant (binding affinity) for activated protein C
Chain of Vitamin K-dependent protein C (Homo sapiens) (P04070 43-197 limits assumed): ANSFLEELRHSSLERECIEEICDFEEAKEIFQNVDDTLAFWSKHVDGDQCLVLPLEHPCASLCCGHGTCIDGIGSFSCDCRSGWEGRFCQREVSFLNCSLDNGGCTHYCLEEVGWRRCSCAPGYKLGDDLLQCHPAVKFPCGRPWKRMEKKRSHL
Chain of Vitamin K-dependent protein C (Homo sapiens) (P04070 212-461 limits assumed): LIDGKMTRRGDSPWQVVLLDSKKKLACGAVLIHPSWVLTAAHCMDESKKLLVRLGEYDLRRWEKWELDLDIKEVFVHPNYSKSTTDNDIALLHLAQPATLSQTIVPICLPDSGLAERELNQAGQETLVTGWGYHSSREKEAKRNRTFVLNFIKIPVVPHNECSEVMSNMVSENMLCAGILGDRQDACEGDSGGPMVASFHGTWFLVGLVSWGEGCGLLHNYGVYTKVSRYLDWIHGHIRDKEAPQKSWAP

[9] = target: T2, Coagulation factor XII (Homo sapiens) (UniProt P00748); assay: Measured for apparent association constant (binding affinity) for Coagulation factor XII
T2 sequence (whole entry): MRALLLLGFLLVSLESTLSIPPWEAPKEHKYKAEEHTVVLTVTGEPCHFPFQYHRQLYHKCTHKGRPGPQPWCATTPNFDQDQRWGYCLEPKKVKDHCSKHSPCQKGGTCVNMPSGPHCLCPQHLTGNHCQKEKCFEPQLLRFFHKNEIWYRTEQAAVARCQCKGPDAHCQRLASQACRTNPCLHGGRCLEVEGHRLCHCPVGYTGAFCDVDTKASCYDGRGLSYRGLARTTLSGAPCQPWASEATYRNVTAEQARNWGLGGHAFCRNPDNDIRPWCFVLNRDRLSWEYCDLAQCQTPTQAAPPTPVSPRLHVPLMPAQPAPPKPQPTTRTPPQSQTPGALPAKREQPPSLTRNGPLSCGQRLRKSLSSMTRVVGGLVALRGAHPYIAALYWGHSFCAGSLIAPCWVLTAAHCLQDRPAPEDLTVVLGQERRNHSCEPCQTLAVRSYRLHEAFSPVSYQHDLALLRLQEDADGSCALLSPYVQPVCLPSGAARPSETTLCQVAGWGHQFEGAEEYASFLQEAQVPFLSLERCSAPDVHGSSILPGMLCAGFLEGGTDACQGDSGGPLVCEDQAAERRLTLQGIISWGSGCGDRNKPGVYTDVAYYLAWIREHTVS

[10] = Measured for apparent association constant (binding affinity) for Factor IIa
[11] = target: Tissue-type plasminogen activator (Homo sapiens) (UniProt P00750); assay: Measured for apparent association constant (binding affinity) for Tissue type plasminogen activator
Chain of Tissue-type plasminogen activator (Homo sapiens) (P00750 36-562 limits assumed): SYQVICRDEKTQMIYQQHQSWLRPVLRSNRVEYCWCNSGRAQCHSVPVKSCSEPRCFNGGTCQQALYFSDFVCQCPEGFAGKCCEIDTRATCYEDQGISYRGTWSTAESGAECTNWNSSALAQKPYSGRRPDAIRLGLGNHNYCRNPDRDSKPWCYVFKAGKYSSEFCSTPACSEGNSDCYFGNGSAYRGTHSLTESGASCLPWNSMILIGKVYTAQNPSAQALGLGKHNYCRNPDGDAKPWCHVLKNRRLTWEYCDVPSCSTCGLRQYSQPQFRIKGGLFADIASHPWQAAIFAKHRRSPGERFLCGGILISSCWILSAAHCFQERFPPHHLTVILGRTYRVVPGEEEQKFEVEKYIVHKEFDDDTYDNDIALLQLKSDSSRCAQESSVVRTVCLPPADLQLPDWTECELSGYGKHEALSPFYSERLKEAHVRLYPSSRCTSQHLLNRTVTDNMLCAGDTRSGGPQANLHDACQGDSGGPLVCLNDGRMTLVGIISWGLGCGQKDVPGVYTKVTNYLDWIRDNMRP

Chain of Plasminogen (Homo sapiens) (P00747 whole entry, looked up): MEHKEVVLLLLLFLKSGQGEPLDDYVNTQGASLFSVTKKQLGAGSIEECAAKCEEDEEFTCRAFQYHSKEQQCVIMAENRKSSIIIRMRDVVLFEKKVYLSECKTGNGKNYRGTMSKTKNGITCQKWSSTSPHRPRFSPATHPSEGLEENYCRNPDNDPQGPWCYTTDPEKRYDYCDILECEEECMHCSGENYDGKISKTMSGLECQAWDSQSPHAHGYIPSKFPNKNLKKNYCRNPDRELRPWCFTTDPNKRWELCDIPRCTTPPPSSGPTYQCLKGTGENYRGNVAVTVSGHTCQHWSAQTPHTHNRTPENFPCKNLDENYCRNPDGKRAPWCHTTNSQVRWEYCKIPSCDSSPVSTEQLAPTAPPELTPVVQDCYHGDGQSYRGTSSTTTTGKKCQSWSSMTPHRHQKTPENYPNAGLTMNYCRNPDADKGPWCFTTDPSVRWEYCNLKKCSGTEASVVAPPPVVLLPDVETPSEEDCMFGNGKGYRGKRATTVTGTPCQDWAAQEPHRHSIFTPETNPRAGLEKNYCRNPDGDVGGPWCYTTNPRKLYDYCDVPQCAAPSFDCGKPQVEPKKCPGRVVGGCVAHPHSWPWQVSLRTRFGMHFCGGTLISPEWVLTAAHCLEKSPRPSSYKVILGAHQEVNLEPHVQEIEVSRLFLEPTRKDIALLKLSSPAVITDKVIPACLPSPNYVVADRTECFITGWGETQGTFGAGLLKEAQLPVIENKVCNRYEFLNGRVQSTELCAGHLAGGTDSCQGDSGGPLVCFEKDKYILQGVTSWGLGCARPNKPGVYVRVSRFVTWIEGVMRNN

Row | Structure (SMILES) | PT [2] [µM] | K ass [3] | further results
1 | O=C(NCC1CCN(c2ccncc2)CC1)Nc1ccccc1NC(=O)c1ccc(Cl)cc1 | 0.58 | 1e+08 l M-1 | K ass [1]: 90000 l M-1; K ass [4]: < 10000 l M-1; K ass [5]: < 10000 l M-1; K ass [6]: 60000 l M-1; K ass [7]: < 10000 l M-1; K ass [8]: < 10000 l M-1; K ass [9]: < 10000 l M-1
2 | COc1ccc(C(=O)Nc2ccccc2NC(=O)OC2CCN(c3ccncc3)CC2)cc1 | 2.6 | 1.7e+07 l M-1 | 
3 | CC(C)(C)c1ccc(C(=O)Nc2cc(C(=O)O)ccc2NC(=O)c2cccc(C(=N)N)c2)cc1 | 0.83 | 4.7e+08 l M-1 | 
4 | CC(C)(C)c1ccc(C(=O)Nc2ccccc2NC(=O)NCC2CCN(c3ccncc3)CC2)cc1 |  | 40000 l M-1 | 
5 | COc1ccc(C(=O)Nc2ccccc2NC(=O)OCC2CCN(c3ccncc3)CC2)cc1 | 1.9 | 2e+07 l M-1 | 
6 | COc1ccc(C(=O)Nc2ccccc2NC(=O)NC2CCN(c3ccncc3)CC2)cc1 | 2.4 | 1.2e+07 l M-1 | 
7 | COc1ccc(C(=O)Nc2ccccc2NC(=O)C2CCN(c3ccncc3)CC2)cc1 | 9.7 | 2.3e+06 l M-1 | 
8 | COc1ccc(C(=O)Nc2ccc(O)cc2NC(=O)c2ccc(C(C)(C)C)cc2)cc1 | > 50 | 6.6e+06 l M-1 | 
9 | CCOc1ccc(C(=O)Nc2ccccc2NC(=O)NCC2CCN(c3ccncc3)CC2)cc1 | 2.6 | 1.5e+07 l M-1 | 
10 | COc1ccc(C(=O)Nc2ccccc2NC(=O)c2ccc(-c3ccncc3)cc2)cc1 | 9.5 | 9.2e+06 l M-1 | 
11 | O=C(NCC1CCN(c2ccncc2)CC1)Nc1ccccc1NC(=O)c1ccccc1 | 6.2 | 5.9e+06 l M-1 | 
12 | COc1ccc(C(=O)Nc2ccccc2NC(=O)OCCC2CCN(c3ccncc3)CC2)cc1 | > 15 | 2.5e+06 l M-1 | 
13 | COc1ccc(C(=O)Nc2ccccc2NC(=O)NCC2CCN(c3ccncc3)CC2)cc1 | 0.96 | 6.2e+07 l M-1 | K ass [1]: < 10000 l M-1; K ass [4]: < 10000 l M-1; K ass [10]: < 10000 l M-1; K ass [5]: < 10000 l M-1; K ass [11]: < 10000 l M-1; K ass [7]: < 10000 l M-1; K ass [8]: < 10000 l M-1; K ass [9]: < 10000 l M-1
